34 compounds from the M2OR odorant receptor database can be followed below.
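Also: active if original authors judged signal statistically different from baseline.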

This assay deals with T1, UniProt Q7TRX0.
T1 sequence (whole entry): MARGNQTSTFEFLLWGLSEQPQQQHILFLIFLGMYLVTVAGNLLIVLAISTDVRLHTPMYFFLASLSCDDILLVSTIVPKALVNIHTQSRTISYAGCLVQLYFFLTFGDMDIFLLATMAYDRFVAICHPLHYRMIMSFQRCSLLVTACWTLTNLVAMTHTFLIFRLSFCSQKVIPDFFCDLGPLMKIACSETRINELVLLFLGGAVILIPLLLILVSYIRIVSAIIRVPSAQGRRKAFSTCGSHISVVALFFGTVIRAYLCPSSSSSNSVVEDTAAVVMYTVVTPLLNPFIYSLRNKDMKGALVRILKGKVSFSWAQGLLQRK
The following applies: stereoisomer not certain. Put shortly:
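Transient luciferase assays in mammalian cell lines were common, though methods varied by source. The values come from published papers and their supplementary material, with extra details from the original authors when needed. Responsive refers to a measured signal the original authors judged statistically different from baseline, and non-responsive (inactive) to the remainder.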
For `C=C(CC)CCCC(C)(C)O`, the “odorant receptor agonist call” value was “inactive”.
Regarding `CCCCCCC(C=O)=Cc1ccccc1`, the “odorant receptor agonist call” value was “inactive”.
`CC(C)CCN`: the “odorant receptor agonist call” value was “inactive”.
To `COC(OC)c1ccccc1` belongs “inactive”; to `Cc1occc1SSc1ccoc1C`, “inactive”.
To `CCCCCCCCCCCO` belongs “inactive”.
Then `CSSSC`, with “inactive”; and `C=C(C)C1CCC(C)C(O)C1` (centres undefined), with “inactive”; and `C=CC(C)=CCC=C(C)CCC=C(C)C`, with “inactive”.
With `CCCCCCC(C)O` (centres undefined), the “odorant receptor agonist call” value was “inactive”.
Then `CSSCc1ccco1`, with “inactive”; and `CCCC=O`, with “inactive”; and `CCCCC=O`, with “inactive”.
To `CC(C)=CCCC(C)=CCOC(=O)C(C)C` belongs “inactive”; to `CC(CC=O)CCCC(C)(C)O` (centres undefined), “inactive”; to `C=C1C2CCC(C2)C1(C)C` (centres undefined), “inactive”.
To `CCCCCCCOC(=O)C(C)C` belongs “inactive”.
For `CCCCCC(C=O)=Cc1ccccc1`, the “odorant receptor agonist call” value was “inactive”.
Take `CC=C(C)C=O`: the “odorant receptor agonist call” value is “inactive”.
To `c1ccc2ncccc2c1` belongs “inactive”.
As for `CCCCCOC(=O)CC`, the “odorant receptor agonist call” value was “inactive”.
On to `CC(=O)C=CC1=C(C)CCCC1(C)C`, for which the “odorant receptor agonist call” value was “inactive”.
Then `C=C(C)C1CC=C(C)CC1` (centres undefined), with “inactive”; and `CCCCCCCCOC=O`, with “inactive”; and `C=CC(=C)CCC=C(C)C`, with “inactive”.
As for `CCc1ccccc1O`, the “odorant receptor agonist call” value was “inactive”.
Then `CCC=CCCC=CC=O`, with “inactive”; and `CCOC(=O)C(C)CC` (centres undefined), with “inactive”; and `CC(=O)C1(C)CC2=C(CCCC2(C)C)CC1C` (centres undefined), with “inactive”.
In the case of `CCc1occc(=O)c1O`, the “odorant receptor agonist call” value was “inactive”.
To `O=C(O)C1CCC1` belongs “inactive”.
To `CNc1ccccc1C(=O)OC` belongs “inactive”; to `CCSCC`, “inactive”.
Then `C=CC(=O)CCCCC`, with “inactive”.
